Reference: ChEMBL document CHEMBL1137240, “Conjugation of adenosine and hexa-(D-arginine) leads to a nanomolar bisubstrate-analog inhibitor of basophilic protein kinases” (J Med Chem, 2006)

Assays:
[1] = target: cAMP-dependent protein kinase catalytic subunit alpha (Homo sapiens, UniProt P17612); assay: Inhibitory potency towards human cAPK C alpha in the presence of 100 uM ATP and 30 uM TAMRA-kemptide
Method in brief: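 cAPK catalytic subunit (about 1 nM) incubated at 30 °C with inhibitor at various concentrations in 50 mM Hepes pH 7.5, 10 mM Mg acetate, 0.2 mg/mL BSA, 30 µM TAMRA-kemptide; reaction started with 100 µM ATP. Stopped at fixed times by 20-fold dilution in 75 mM phosphoric acid, then normal-phase TLC with fluorescence imaging (532 nm excitation). IC50 determined.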

[2] = organism: Homo sapiens; assay: Percent residual activity, relative to control, of MAPKAP-K1b/Rsk2 at 1 uM concentration of inhibitor in presence of 50 uM ATP
Method in brief: (§1)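 It is expressed as percent of activity in control incubations without inhibitor, as the mean of duplicate determinations. The protocol follows earlier published panel methods.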

[3] = target: Serine/threonine-protein kinase Sgk1 (Homo sapiens) (UniProt O00141); assay: Percent residual activity, relative to control, of SGK at 1 uM concentration of inhibitor in presence of 20 uM ATP; method in brief: as §1
[4] = target: AMP-activated protein kinase, AMPK (Homo sapiens) (UniProt P54646+O43741+P54619+Q9UGJ0+Q9Y478+Q13131+Q9UGI9); assay: Percent residual activity, relative to control, of AMPK at 1 uM concentration of inhibitor in presence of 50 uM ATP; type: protein-complex assay; method in brief: as §1
[5] = target: Serine/threonine-protein kinase Nek6 (Homo sapiens) (UniProt Q9HC98); assay: Percent residual activity, relative to control, of NEK6 at 1 uM concentration of inhibitor in presence of 50 uM ATP; method in brief: as §1
[6] = target: Aurora kinase B (Homo sapiens) (UniProt Q96GD4); assay: Percent residual activity, relative to control, of Aurora-B at 1 uM concentration of inhibitor in presence of 20 uM ATP; method in brief: as §1
[7] = target: Serine/threonine-protein kinase pim-2 (Homo sapiens) (UniProt Q9P1W9); assay: Percent residual activity, relative to control, of PIM2 at 1uM concentration of inhibitor in presence of 5uM ATP; method in brief: as §1
[8] = organism: Homo sapiens; assay: Percent residual activity, relative to control, of CAMK-1 at 1 uM concentration of inhibitor in presence of 50 uM ATP; method in brief: as §1
[9] = target: Casein kinase II (Homo sapiens) (UniProt P67870+P68400+P19784); assay: Percent residual activity, relative to control, of CK2 at 1 uM concentration of inhibitor in presence of 5 uM ATP; type: protein-complex assay; method in brief: as §1
[10] = target: Tyrosine-protein kinase Lck (Homo sapiens) (UniProt P06239); assay: Percent residual activity, relative to control, of Lck at 1uM concentration of inhibitor in presence of 50uM ATP; method in brief: as §1
[11] = target: 3-phosphoinositide-dependent protein kinase 1 (Homo sapiens) (UniProt O15530); assay: Percent residual activity, relative to control, of PDK1 at 1 uM concentration of inhibitor in presence of 20 uM ATP; method in brief: as §1
[12] = target: MAP kinase-activated protein kinase 5 (Homo sapiens) (UniProt Q8IW41); assay: Percent residual activity, relative to control, of PRAK at 1uM concentration of inhibitor in presence of 20uM ATP; method in brief: as §1
[13] = target: Protein kinase C alpha type (Homo sapiens) (UniProt P17252); assay: Percent residual activity, relative to control, of PKC alpha at 1uM concentration of inhibitor in presence of 20uM ATP; method in brief: as §1
[14] = target: Cyclin-dependent kinase 2/cyclin A (Homo sapiens) (UniProt P24941+P20248+P78396); assay: Percent residual activity, relative to control, of CDK2 (with cyclin A) at 1 uM concentration of inhibitor in presence of 20 uM ATP; type: protein-complex assay; method in brief: as §1
[15] = target: Tyrosine-protein kinase CSK (Homo sapiens) (UniProt P41240); assay: Percent residual activity, relative to control, of CSK at 1 uM concentration of inhibitor in presence of 20 uM ATP; method in brief: as §1
[16] = target: Ribosomal protein S6 kinase alpha-1 (Homo sapiens) (UniProt Q15418); assay: Percent residual activity, relative to control, of MAPKAP-K1a/Rsk1 at 1 uM concentration of inhibitor in presence of 50 uM ATP; method in brief: as §1
[17] = target: MAP kinase-activated protein kinase 2 (Homo sapiens) (UniProt P49137); assay: Percent residual activity, relative to control, of MAPKAP-K2 at 1 uM concentration of inhibitor in presence of 20 uM ATP; method in brief: as §1
[18] = target: Serine/threonine-protein kinase D1 (Homo sapiens) (UniProt Q15139); assay: Percent residual activity, relative to control, of PKD1 at 1 uM concentration of inhibitor in presence of 50 uM ATP; method in brief: as §1
[19] = target: Serine/threonine-protein kinase PLK1 (Homo sapiens) (UniProt P53350); assay: Percent residual activity, relative to control, of PLK1 at 1 uM concentration of inhibitor in presence of 5 uM ATP; method in brief: as §1
[20] = target: Serine/threonine-protein kinase Chk2 (Homo sapiens) (UniProt O96017); assay: Percent residual activity, relative to control, of CHK2 at 1uM concentration of inhibitor in presence of 20uM ATP; method in brief: as §1
[21] = target: Mitogen-activated protein kinase 10 (Homo sapiens) (UniProt P53779); assay: Percent residual activity, relative to control, of JNK3 at 1uM concentration of inhibitor in presence of 50uM ATP; method in brief: as §1
[22] = target: Serine/threonine-protein kinase 3 (Homo sapiens) (UniProt Q13188); assay: Percent residual activity, relative to control, of MST2 at 1 uM concentration of inhibitor in presence of 20 uM ATP; method in brief: as §1
[23] = target: c-Jun N-terminal kinase, JNK (Homo sapiens) (UniProt P45983+P53779+P45984); assay: Percent residual activity, relative to control, of JNK/SAPK1c at 1 uM concentration of inhibitor in presence of 20 uM ATP; type: protein assay; method in brief: as §1
[24] = target: Proto-oncogene tyrosine-protein kinase Src (Homo sapiens) (UniProt P12931); assay: Percent residual activity, relative to control, of Src at 1 uM concentration of inhibitor in presence of 50 uM ATP
Method in brief: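 Methods followed an earlier description. Activity is given as percent residual activity relative to control incubations with the inhibitor omitted. Values are means of duplicate determinations.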

[25] = target: Mitogen-activated protein kinase 15 (Homo sapiens) (UniProt Q8TD08); assay: Percent residual activity, relative to control, of ERK8 at 1 uM concentration of inhibitor in presence of 5 uM ATP; method in brief: as §1

Sequence of Proto-oncogene tyrosine-protein kinase Src (Homo sapiens) (P12931 2-536 limits assumed): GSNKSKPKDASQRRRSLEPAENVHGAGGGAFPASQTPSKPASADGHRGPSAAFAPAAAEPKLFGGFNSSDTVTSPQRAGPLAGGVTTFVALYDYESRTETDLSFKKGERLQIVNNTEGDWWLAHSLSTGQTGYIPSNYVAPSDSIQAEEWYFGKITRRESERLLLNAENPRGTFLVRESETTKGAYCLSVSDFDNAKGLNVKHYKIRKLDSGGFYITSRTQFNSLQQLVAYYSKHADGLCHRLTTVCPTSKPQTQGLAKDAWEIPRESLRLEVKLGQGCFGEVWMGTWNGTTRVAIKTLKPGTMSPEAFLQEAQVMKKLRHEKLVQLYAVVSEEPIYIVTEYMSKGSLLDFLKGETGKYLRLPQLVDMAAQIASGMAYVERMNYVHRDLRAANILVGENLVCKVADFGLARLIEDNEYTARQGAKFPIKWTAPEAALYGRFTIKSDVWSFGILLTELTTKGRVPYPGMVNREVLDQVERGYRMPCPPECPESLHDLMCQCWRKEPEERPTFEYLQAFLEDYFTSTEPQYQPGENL
Sequence of Tyrosine-protein kinase CSK (Homo sapiens) (P41240 2-450 limits assumed): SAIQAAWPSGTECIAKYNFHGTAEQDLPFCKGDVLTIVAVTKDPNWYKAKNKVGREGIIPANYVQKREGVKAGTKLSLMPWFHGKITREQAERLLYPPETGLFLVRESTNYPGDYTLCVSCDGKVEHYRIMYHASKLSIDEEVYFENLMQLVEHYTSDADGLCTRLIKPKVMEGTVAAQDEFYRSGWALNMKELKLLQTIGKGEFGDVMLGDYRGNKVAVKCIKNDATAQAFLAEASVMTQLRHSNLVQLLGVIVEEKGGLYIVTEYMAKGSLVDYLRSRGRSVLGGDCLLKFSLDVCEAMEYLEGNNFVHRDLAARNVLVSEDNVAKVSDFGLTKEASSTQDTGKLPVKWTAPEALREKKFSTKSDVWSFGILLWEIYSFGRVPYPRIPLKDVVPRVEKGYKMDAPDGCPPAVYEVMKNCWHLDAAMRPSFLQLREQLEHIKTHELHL
Sequence of 3-phosphoinositide-dependent protein kinase 1 (Homo sapiens) (O15530 whole entry): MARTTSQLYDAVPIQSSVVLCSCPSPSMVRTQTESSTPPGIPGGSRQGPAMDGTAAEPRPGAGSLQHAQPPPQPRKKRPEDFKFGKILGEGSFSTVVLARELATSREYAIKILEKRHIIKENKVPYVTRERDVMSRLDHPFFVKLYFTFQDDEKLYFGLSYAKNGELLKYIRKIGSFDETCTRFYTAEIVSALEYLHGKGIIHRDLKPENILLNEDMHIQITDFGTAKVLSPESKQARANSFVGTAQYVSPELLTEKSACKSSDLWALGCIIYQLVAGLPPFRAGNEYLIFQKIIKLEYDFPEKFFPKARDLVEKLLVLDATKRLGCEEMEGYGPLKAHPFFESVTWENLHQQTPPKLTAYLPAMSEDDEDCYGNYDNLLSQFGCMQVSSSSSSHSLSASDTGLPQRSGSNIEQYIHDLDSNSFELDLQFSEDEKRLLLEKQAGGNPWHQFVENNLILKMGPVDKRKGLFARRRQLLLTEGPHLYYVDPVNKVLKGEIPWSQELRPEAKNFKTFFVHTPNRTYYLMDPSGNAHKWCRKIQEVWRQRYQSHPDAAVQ
Sequence of Serine/threonine-protein kinase Nek6 (Homo sapiens) (Q9HC98 whole entry): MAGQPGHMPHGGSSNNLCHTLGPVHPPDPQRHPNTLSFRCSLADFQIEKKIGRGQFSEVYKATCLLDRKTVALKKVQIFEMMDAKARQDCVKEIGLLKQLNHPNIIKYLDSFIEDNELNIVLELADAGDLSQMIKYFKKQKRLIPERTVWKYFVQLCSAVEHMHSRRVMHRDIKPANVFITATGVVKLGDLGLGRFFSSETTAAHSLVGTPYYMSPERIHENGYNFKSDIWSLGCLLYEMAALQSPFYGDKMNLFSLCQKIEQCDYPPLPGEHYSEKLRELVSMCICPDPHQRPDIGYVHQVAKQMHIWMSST
Sequence of Mitogen-activated protein kinase 10 (Homo sapiens) (P53779 whole entry): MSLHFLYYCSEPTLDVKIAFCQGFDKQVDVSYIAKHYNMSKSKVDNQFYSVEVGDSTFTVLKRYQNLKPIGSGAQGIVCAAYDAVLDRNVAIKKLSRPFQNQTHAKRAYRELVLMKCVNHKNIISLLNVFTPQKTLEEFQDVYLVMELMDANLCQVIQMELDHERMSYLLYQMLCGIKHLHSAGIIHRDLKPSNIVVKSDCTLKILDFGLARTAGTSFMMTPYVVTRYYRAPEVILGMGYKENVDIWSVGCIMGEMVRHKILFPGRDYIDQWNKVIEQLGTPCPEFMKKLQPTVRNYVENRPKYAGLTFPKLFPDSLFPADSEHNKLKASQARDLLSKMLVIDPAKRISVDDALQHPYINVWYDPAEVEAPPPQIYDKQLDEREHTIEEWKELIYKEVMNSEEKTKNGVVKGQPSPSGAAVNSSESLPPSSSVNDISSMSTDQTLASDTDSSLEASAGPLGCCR
Sequence of Serine/threonine-protein kinase PLK1 (Homo sapiens) (P53350 whole entry): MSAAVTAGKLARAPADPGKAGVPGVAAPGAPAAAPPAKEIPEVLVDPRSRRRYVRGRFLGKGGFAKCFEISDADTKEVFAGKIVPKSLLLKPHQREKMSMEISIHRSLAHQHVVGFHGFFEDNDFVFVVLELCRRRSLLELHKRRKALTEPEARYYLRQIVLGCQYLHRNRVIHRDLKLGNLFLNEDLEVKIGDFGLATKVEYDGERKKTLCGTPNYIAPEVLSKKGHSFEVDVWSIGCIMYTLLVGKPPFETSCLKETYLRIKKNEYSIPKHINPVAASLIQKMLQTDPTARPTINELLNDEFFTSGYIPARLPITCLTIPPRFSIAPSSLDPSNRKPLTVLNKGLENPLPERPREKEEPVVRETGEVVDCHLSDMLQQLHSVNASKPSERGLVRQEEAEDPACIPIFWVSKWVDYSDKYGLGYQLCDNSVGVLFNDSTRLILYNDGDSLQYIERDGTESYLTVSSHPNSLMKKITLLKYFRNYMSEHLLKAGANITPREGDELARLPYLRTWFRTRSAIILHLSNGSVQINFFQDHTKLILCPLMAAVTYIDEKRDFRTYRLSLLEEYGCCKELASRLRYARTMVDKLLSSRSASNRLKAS
Sequence of Ribosomal protein S6 kinase alpha-1 (Homo sapiens) (Q15418 whole entry): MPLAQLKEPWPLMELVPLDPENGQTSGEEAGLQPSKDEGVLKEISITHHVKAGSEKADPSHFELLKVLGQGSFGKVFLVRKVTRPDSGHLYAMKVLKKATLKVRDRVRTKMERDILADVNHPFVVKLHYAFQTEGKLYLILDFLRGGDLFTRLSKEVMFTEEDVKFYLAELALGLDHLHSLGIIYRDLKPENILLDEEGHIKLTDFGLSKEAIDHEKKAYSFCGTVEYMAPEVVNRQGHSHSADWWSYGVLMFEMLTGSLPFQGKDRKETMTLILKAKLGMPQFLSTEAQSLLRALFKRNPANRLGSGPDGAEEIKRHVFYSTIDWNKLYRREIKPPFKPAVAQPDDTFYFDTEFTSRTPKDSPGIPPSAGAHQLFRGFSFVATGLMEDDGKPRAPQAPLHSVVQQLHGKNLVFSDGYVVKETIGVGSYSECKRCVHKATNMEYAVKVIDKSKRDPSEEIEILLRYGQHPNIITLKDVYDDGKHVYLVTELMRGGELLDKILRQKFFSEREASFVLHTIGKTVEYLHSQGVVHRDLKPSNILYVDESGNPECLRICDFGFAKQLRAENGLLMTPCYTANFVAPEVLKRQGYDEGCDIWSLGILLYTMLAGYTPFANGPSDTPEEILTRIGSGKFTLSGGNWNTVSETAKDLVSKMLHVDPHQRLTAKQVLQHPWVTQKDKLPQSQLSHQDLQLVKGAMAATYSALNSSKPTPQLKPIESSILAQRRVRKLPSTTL
Sequence of Serine/threonine-protein kinase Chk2 (Homo sapiens) (O96017 whole entry): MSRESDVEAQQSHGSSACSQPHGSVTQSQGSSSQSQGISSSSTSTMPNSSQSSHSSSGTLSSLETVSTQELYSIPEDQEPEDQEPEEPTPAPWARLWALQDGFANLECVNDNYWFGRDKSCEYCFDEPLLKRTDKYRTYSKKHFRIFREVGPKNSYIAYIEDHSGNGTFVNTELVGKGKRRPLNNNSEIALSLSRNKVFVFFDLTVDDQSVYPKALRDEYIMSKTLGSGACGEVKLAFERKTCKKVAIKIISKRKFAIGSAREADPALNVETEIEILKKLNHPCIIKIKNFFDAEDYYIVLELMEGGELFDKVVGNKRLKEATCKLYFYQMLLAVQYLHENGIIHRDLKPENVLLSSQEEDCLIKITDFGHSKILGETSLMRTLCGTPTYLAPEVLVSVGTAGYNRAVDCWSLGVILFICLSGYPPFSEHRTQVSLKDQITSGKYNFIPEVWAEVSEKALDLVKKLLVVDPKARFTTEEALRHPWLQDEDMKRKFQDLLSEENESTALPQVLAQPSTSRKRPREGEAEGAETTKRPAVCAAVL

## N=C(N)NCCC[C@@H](NC(=O)[C@@H](CCCNC(=N)N)NC(=O)[C@@H](CCCNC(=N)N)NC(=O)[C@@H](CCCNC(=N)N)NC(=O)[C@@H](CCCNC(=N)N)NC(=O)[C@@H](CCCNC(=N)N)NC(=O)CCCCCNC(=O)[C@H]1O[C@@H](n2cnc3c(N)ncnc32)[C@H](O)[C@@H]1O)C(N)=O
[1]
  IC50: 0.109 µM
[2]
  Activity: 12%
[3]
  Activity: 16%
[4]
  Activity: 48%
[5]
  Activity: 94%
[6]
  Activity: 103%
[7]
  Activity: 38%
[8]
  Activity: 15%
[9]
  Activity: 104%
[10]
  Activity: 70%
[11]
  Activity: 62%
[12]
  Activity: 89%
[13]
  Activity: 31%
[14]
  Activity: 88%
[15]
  Activity: 48%
[16]
  Activity: 28%
[17]
  Activity: 85%
[18]
  Activity: 54%
[19]
  Activity: 81%
[20]
  Activity: 14%
[21]
  Activity: 91%
[22]
  Activity: 77%
[23]
  Activity: 70%
[24]
  Activity: 84%
[25]
  Activity: 50%
